ChEMBL document CHEMBL3525946, “Species comparison of in vivo P-glycoprotein-mediated brain efflux using mdr1a-deficient rats and mice” (Drug Metab Dispos, 2012)

Tests used:
[1] = Percentage unbound in Crl:NMRI(Han) mouse plasma at 1 uM after 5 hrs by equilibrium dialysis method; format: ADME, cell-free
Procedure, shortened: (§1)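 Equilibrium dialysis (12-14 kDa membrane) of plasma or brain homogenate from naïve male Sprague-Dawley rats or Crl:NMRI(Han) mice. Donor side spiked to 1 µM final; receiver phosphate buffer pH 7.4; 37°C for 5 h. Buffer phase quantified by LC-MS. Brain fu corrected for homogenate dilution to intact tissue. Mean of two independent determinations.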

[2] = Percentage unbound in Sprague-Dawley rat plasma at 1 uM after 5 hrs by equilibrium dialysis method; format: ADME, cell-free; procedure, shortened: as §1
[3] = Total plasma concentration in wild type Crl:CF1 mouse expressing Abcb1a mutant at 3 mg/kg/day administered through continuous minipump treatment for 3 days by UPLC-MS analysis; format: ADME, organism-based; conditions: other: continuous minipump
Procedure, shortened: (§2)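 Subcutaneous osmotic minipump infusion for 3 days to steady state, implanted under isoflurane (rats 10 µl/h, mice 1 µl/h). Mdr1a-deficient (SD-Abcb1a knockout rats; Crl:CF1-Abcb1a mutant mice) and wild-type animals, n=3-5 per group. After decapitation, EDTA plasma and whole brain (homogenized 1:4 in 70% acetonitrile) were precipitated with internal standard. Parent and metabolites quantified by UPLC-MS. Mean ± SEM.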

[4] = Total plasma concentration in mdr1a-deficient Sprague-Dawley rat at 6 mg/kg/day administered through continuous minipump treatment for 3 days by UPLC-MS analysis; format: ADME, organism-based; conditions: other: continuous minipump; procedure, shortened: as §2
[5] = Percentage unbound in Crl:NMRI(Han) mouse brain at 1 uM after 5 hrs by equilibrium dialysis method; format: ADME, tissue-based; procedure, shortened: as §1
[6] = Total drug level in mdr1a-deficient mouse brain at 3 mg/kg/day administered through continuous minipump treatment for 3 days by UPLC-MS analysis; format: ADME, organism-based; conditions: other: continuous minipump, read-out: Drug uptake; procedure, shortened: as §2
[7] = Total drug level in mdr1a-deficient rat brain at 6 mg/kg/day administered through continuous minipump treatment for 3 days by UPLC-MS analysis; format: ADME, organism-based; conditions: other: continuous minipump, read-out: Drug uptake; procedure, shortened: as §2
[8] = Unbound brain to plasma partition coefficient of the compound in mdr1a-deficient rat at 6 mg/kg/day administered through continuous minipump treatment for 3 days; format: ADME, organism-based; conditions: other: continuous minipump, read-out: K(p,uu,brain)
Procedure, shortened: (§3)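 Kp,uu is (Cbrain,total × fu,brain)/(Cplasma,total × fu,plasma). Total concentrations were measured at steady state after a 3-day subcutaneous minipump infusion in knockout or wild-type animals. Species-matched free fractions came from 5 h, 37°C equilibrium dialysis at 1 µM in naïve plasma and brain homogenate.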

[9] = Total drug level in wild type Crl:CF1 mouse brain expressing Abcb1a mutant at 3 mg/kg/day administered through continuous minipump treatment for 3 days by UPLC-MS analysis; format: ADME, organism-based; conditions: other: continuous minipump, read-out: Drug uptake; procedure, shortened: as §2
[10] = Total plasma concentration in wild type Sprague-Dawley rat expressing Abcb1a at 6 mg/kg/day administered through continuous minipump treatment for 3 days by UPLC-MS analysis; format: ADME, organism-based; conditions: other: continuous minipump; procedure, shortened: as §2
[11] = Total brain to plasma partition coefficient of the compound in wild type Sprague-Dawley rat expressing Abcb1a at 6 mg/kg/day administered through continuous minipump treatment for 3 days; format: ADME, organism-based; conditions: brain and plasma, other: continuous minipump
Procedure, shortened: (§4)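 Kp is total brain concentration divided by total plasma concentration at steady state. Measured after a 3-day subcutaneous osmotic minipump infusion in mdr1a-deficient or wild-type rats or mice, n=3-5. Concentrations determined by UPLC-MS in plasma and in whole-brain homogenate (70% acetonitrile). Mean ± SEM.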

[12] = Total brain to plasma partition coefficient of the compound in mdr1a-deficient rat at 6 mg/kg/day administered through continuous minipump treatment for 3 days; format: ADME, organism-based; conditions: brain and plasma, other: continuous minipump; procedure, shortened: as §4
[13] = Total brain to plasma partition coefficient of the compound in wild type Crl:CF1 mouse expressing Abcb1a mutant at 3 mg/kg/day administered through continuous minipump treatment for 3 days; format: ADME, organism-based; conditions: other: continuous minipump; procedure, shortened: as §4
[14] = Unbound brain to plasma partition coefficient of the compound in wild type Crl:CF1 mouse expressing Abcb1a mutant at 3 mg/kg/day administered through continuous minipump treatment for 3 days; format: ADME, organism-based; conditions: other: continuous minipump, read-out: K(p,uu,brain); procedure, shortened: as §3
[15] = Total drug level in wild type Sprague-Dawley rat brain expressing Abcb1a at 6 mg/kg/day administered through continuous minipump treatment for 3 days by UPLC-MS analysis; format: ADME, organism-based; conditions: other: continuous minipump, read-out: Drug uptake; procedure, shortened: as §2
[16] = Unbound brain to plasma partition coefficient of the compound in mdr1a-deficient mouse at 3 mg/kg/day administered through continuous minipump treatment for 3 days; format: ADME, organism-based; conditions: other: continuous minipump, read-out: K(p,uu,brain); procedure, shortened: as §3
[17] = Unbound brain to plasma partition coefficient of the compound in wild type Sprague-Dawley rat expressing Abcb1a at 6 mg/kg/day administered through continuous minipump treatment for 3 days; format: ADME, organism-based; conditions: other: continuous minipump, read-out: K(p,uu,brain); procedure, shortened: as §3
[18] = Total brain to plasma partition coefficient of the compound in mdr1a-deficient mouse at 3 mg/kg/day administered through continuous minipump treatment for 3 days; format: ADME, organism-based; conditions: other: continuous minipump; procedure, shortened: as §4
[19] = Percentage unbound in Sprague-Dawley rat brain at 1 uM after 5 hrs by equilibrium dialysis method; format: ADME, tissue-based; procedure, shortened: as §1
[20] = Total plasma concentration in mouse at 3 mg/kg/day administered through continuous minipump treatment for 3 days by UPLC-MS analysis; format: ADME, organism-based; conditions: other: continuous minipump; procedure, shortened: as §2

Row | SMILES | fraction unbound at 5 h, 1 µM [1] | fraction unbound at 5 h, 1 µM [2] | concentration at 72 h [3] | concentration at 72 h [4] | fraction unbound at 5 h, 1 µM [5] | concentration at 72 h [6] | concentration at 72 h [7] | Kp uu at 72 h [8] | concentration at 72 h [9] | concentration at 72 h [10] | Kp at 72 h [11] | Kp at 72 h [12] | Kp at 72 h [13] | Kp uu at 72 h [14] | concentration at 72 h [15] | Kp uu at 72 h [16] | Kp uu at 72 h [17] | Kp at 72 h [18] | fraction unbound at 5 h, 1 µM [19] | concentration at 72 h [20]
1 | Cc1nc2n(c(=O)c1CCN1CCC(c3noc4cc(F)ccc34)CC1)CC(O)CC2 (configuration not stated) | 0.54 | 0.2 | – | – | – | – | – | – | – | – | – | – | – | – | – | – | – | – | – | –
2 | O=C1CCc2ccc(OCCCCN3CCN(c4cccc(Cl)c4Cl)CC3)cc2N1 [ARIPIPRAZOLE] | 0.002 | 0.001 | 51 ng/mL | 22 ng/mL | 0.001 | 41 ng/g | 14 ng/g | 0.64 | 25 ng/g | 18 ng/mL | 0.19 | 0.64 | 0.49 | 0.25 | 3 ng/g | 0.64 | 0.19 | 1.3 | 0.001 | 32 ng/mL
